Measurements taken from ChEMBL document CHEMBL2380301, “Chemotherapy of leishmaniasis. Part XII: design, synthesis and bioevaluation of novel triazole integrated phenyl heteroterpenoids as antileishmanial agents” (Bioorg Med Chem Lett, 2013).
pIC50: −log10 of the molar value.

How the values were obtained:
[1] = Cytotoxicity against african green monkey Vero cells after 72 hrs by MTT assay; format: cell-based; conditions: chlorocebus sabaeus
Outline: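 Vero monkey kidney […] were exposed to compounds for 72 h, and viable cells were detected with MTT by a modified Mosmann method. CC50 is the mean of two independent experiments.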

[2] = test system: Leishmania donovani; experiment: Antileishmanial activity against amastigotes of Leishmania donovani assessed as inhibition of parasite growth after 72 hrs by luciferase reporter assay; format: functional, organism-based
Outline: (§1)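 J-774A.1 murine macrophages (4 × 10³/well) were seeded and grown 24 h, then infected with luciferase-transfected L. donovani promastigotes (4 × 10⁴/well) that transformed intracellularly into amastigotes. Compounds at […] were added for 72 h. After supernatant removal, cells were taken up in PBS with Steady-Glo and luminescence read. Inhibition was calculated against untreated controls. IC50 is the mean of two independent experiments.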

[3] = Selectivity index, ratio of CC50 for african green monkey Vero cells to IC50 for amastigotes of Leishmania donovani; format: functional
Outline: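 Ratio of CC50 on Vero cells (72 h MTT) to IC50 on intramacrophage L. donovani amastigotes in luciferase-expressing J-774A.1 infections (72 h). Both values are means of two independent experiments.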

[4] = test system: Leishmania donovani; experiment: Antileishmanial activity against amastigotes of Leishmania donovani assessed as inhibition of parasite growth at 40 uM after 72 hrs by luciferase reporter assay; format: functional; outline: as §1
[5] = test system: Leishmania donovani; experiment: Antileishmanial activity against Leishmania donovani infected in golden hamster assessed as inhibition of parasite multiplication at 50 mg/kg, ip qd for 5 days measured on day 7; format: functional; conditions: route intraperitoneal
Outline: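 Inbred golden hamsters of either sex, 40–45 g, infected intracardiacally with 1 × 10⁷ L. donovani amastigotes per animal. Dosing was 50 mg/kg ip for 5 days. Biopsies were taken on day 7 after the last dose and amastigotes counted by Giemsa staining. Counts were compared between treated and untreated animals and with the initial count in treated animals, and expressed as per cent inhibition.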

In the case of `CC1=C(/C=C/C(=O)/C=C/c2ccc(-n3cncn3)cc2)C(C)(C)CCC1`, the CC50 at 72 h [1] was 72.4 µM, the pIC50 [2] was 4.82 and the “Ratio CC50/IC50” value [3] was 5. For the same compound, the inhibition at 40 µM [4] was 100%.
With `CC1=C(/C=C/C2=NN(c3ccccc3)C(c3ccc(-n4cncn4)cc3)C2)C(C)(C)CCC1` (centres undefined) the CC50 at 72 h [1] was 112 µM, the pIC50 [2] was 5.19 and the “Ratio CC50/IC50” value [3] was 18. The inhibition at 40 µM [4] was 100% and the inhibition in vivo at 50 mg/kg [5] was 79%.
In the case of `CC1=C(/C=C/C2=NN(c3ccc(F)cc3)C(c3ccc(-n4cncn4)cc3)C2)C(C)(C)CCC1` (centres undefined), the CC50 at 72 h [1] was 58.6 µM, the pIC50 [2] was 4.91 and the “Ratio CC50/IC50” value [3] was 5. For the same compound, the inhibition at 40 µM [4] was 98.7%.
In the case of `CC1=CCCC(C)(C)C1/C=C/C(=O)/C=C/c1ccc(-n2cncn2)cc1` (centres undefined), the CC50 at 72 h [1] was 38.5 µM, the pIC50 [2] was 4.94 and the “Ratio CC50/IC50” value [3] was 3. The inhibition at 40 µM [4] was 98.2%.
With `CC1=CCCC(C)(C)C1/C=C/C1=NN(c2ccccc2)C(c2ccc(-n3cncn3)cc2)C1` (centres undefined) the CC50 at 72 h [1] was 296 µM, the pIC50 [2] was 5.04 and the “Ratio CC50/IC50” value [3] was 32. For the same compound, the inhibition at 40 µM [4] was 98% and the inhibition in vivo at 50 mg/kg [5] was 58%.
In the case of `CC1=CCCC(C)(C)C1/C=C/C1=NN(c2ccc(F)cc2)C(c2ccc(-n3cncn3)cc2)C1` (centres undefined), the CC50 at 72 h [1] was 72.2 µM, the pIC50 [2] was 4.77 and the “Ratio CC50/IC50” value [3] was 4. The inhibition at 40 µM [4] was 90.5%.
In the case of `Clc1ccc(COC(Cn2ccnc2)c2ccc(Cl)cc2Cl)c(Cl)c1` (centres undefined) [MICONAZOLE], the CC50 at 72 h [1] was 37.4 µM, the pIC50 [2] was 5.27 and the “Ratio CC50/IC50” value [3] was 7. It also gave an inhibition at 40 µM [4] of 100%.
In the case of `CCCCCCCCCCCCCCCCOP(=O)([O-])OCC[N+](C)(C)C` [MILTEFOSINE], the CC50 at 72 h [1] was 54.7 µM, the pIC50 [2] was 5.07 and the “Ratio CC50/IC50” value [3] was 6. For the same compound, the inhibition at 40 µM [4] was 100%.
